Data published in ChEMBL document CHEMBL4038304, “Chiral Indolylarylsulfone Non-Nucleoside Reverse Transcriptase Inhibitors as New Potent and Broad Spectrum Anti-HIV-1 Agents” (J Med Chem, 2017).
Calls of active or inactive are those of the source. The calls are words filed in the database; no cut-off is given here.

Assays:
[1] = system: Human immunodeficiency virus 1; test: Antiviral activity against HIV1 NL4-3 infected in human […] cells assessed as protection against virus-induced cytopathic effect measured on day 5 post infection by MTT assay; type: functional, cell-based; settings: Human immunodeficiency virus 1, NL4-3, 120 h
Procedure, shortened: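 Values are means of two to three independent experiments, each run in triplicate. The lowest detectable concentration is reported where activity fell below the assay limit.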

[2] = system: Human immunodeficiency virus 1; test: Antiviral activity against HIV1 harboring reverse transcriptase K103N mutant infected in human […] cells assessed as protection against virus-induced cytopathic effect measured on day 5 post infection by MTT assay; type: functional, cell-based; settings: Human immunodeficiency virus 1, 120 h
[3] = system: Human immunodeficiency virus 1; test: Antiviral activity against HIV1 harboring reverse transcriptase Y181C mutant infected in human […] cells assessed as protection against virus-induced cytopathic effect measured on day 5 post infection by MTT assay; type: functional, cell-based; settings: Human immunodeficiency virus 1, 120 h
[4] = system: Human immunodeficiency virus 1; test: Antiviral activity against HIV1 harboring reverse transcriptase Y188L mutant infected in human […] cells assessed as protection against virus-induced cytopathic effect measured on day 5 post infection by MTT assay; type: functional, cell-based; settings: Human immunodeficiency virus 1, 120 h
[5] = system: Human immunodeficiency virus 1; test: Antiviral activity against HIV1 harboring reverse transcriptase K103N /[…] double mutant infected in human […] cells assessed as protection against virus-induced cytopathic effect measured on day 5 post infection by MTT assay; type: functional, cell-based; settings: Human immunodeficiency virus 1, 120 h
[6] = target: Human immunodeficiency virus type 1 reverse transcriptase (Human immunodeficiency virus 1, UniProt Q72547); test: Inhibition of HIV1 NL4-3 reverse transcriptase His-tagged p66/p51 associated RNA dependent DNA polymerase activity expressed in Escherichia coli assessed as reduction in [3H]dTTP incorporation using poly(rA)/oligo(dT) as template/primer by scintillation counting analysis
[7] = target: Human immunodeficiency virus type 1 reverse transcriptase (Human immunodeficiency virus 1, UniProt Q72547, K103N); test: Inhibition of HIV1 reverse transcriptase p66 K103N mutant associated RNA dependent DNA polymerase activity expressed in Escherichia coli assessed as reduction in [3H]dTTP incorporation using poly(rA)/oligo(dT) as template/primer by scintillation counting analysis
[8] = target: Human immunodeficiency virus type 1 reverse transcriptase (Human immunodeficiency virus 1, UniProt Q72547, Y181I); test: Inhibition of HIV1 reverse transcriptase p66 Y181I mutant associated RNA dependent DNA polymerase activity expressed in Escherichia coli assessed as reduction in [3H]dTTP incorporation using poly(rA)/oligo(dT) as template/primer by scintillation counting analysis
[9] = Inhibition of HIV1 reverse transcriptase p66 K103N/[…] double mutant associated RNA dependent DNA polymerase activity expressed in Escherichia coli assessed as reduction in [3H]dTTP incorporation using poly(rA)/oligo(dT) as template/primer by scintillation counting analysis; design: species or system Human immunodeficiency virus 1
[10] = target: Human immunodeficiency virus type 1 reverse transcriptase (Human immunodeficiency virus 1, UniProt Q72547, Y181C); test: Inhibition of HIV1 reverse transcriptase p66 Y181C mutant associated RNA dependent DNA polymerase activity expressed in Escherichia coli assessed as reduction in [3H]dTTP incorporation using poly(rA)/oligo(dT) as template/primer by scintillation counting analysis
[11] = Cytotoxicity against human MT4 cells assessed as cell viability by MTT assay; type: cell-based
Procedure, shortened: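 Uninfected MT-4 cells scored for viability by MTT. […] Values are means of two to three independent experiments, each run in triplicate.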

BV-2 [12] = test: Antineuroinflammatory activity in C57BL/6 mouse BV2 cells assessed as inhibition of LPS-induced nitric oxide production at 1 to 10 uM after 24 hrs by Griess assay; type: functional, cell-based
BV-2 [13] = test: Downregulation of iNOS mRNA levels in C57BL/6 mouse BV2 cells at 1000 nM after 24 hrs by RT-PCR assay; type: functional, cell-based
BV-2 [14] = test: Effect on CD163 mRNA levels in C57BL/6 mouse BV2 cells at 1000 nM after 24 hrs by RT-PCR assay; type: functional, cell-based
BV-2 [15] = test: Effect on fizz mRNA levels in C57BL/6 mouse BV2 cells at 1000 nM after 24 hrs by RT-PCR assay; type: functional, cell-based
BV-2 [16] = test: Cytotoxicity against C57BL/6 mouse BV2 cells assessed as effect on cell proliferation rate at 10 to 10000 nM up to 48 hrs by MTT assay; type: cell-based; settings: bv-2, 48 h, 10 µM
Procedure, shortened: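 BV2 microglial cells cultured with compound at 10, 102, 103 and 104 nM, then proliferation rate measured.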

[17] = system: hippocampal neurons (Mus musculus); test: Neuroprotective activity against glutamate-induced excitotoxicity in C57BL/6 mouse hippocampal neurons assessed as increase in cell viability at 1000 nM preincubated for 30 mins followed by reincubation in conditioned culture media for 18 hrs in presence of glutamate by hemacytometric analysis
[18] = Selectivity index, ratio of CC50 for human MT4 cells to EC50 for HIV1 NL4-3 infected in human MT4 cells; type: toxicity, cell-based; settings: read-out: Ratio CC50/EC50
Procedure, shortened: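 SI computed as CC50/EC50, using the MTT-based CC50 in uninfected MT-4 cells and the MTT-based EC50 against HIV-1 NL4-3-induced cell death in MT-4 cells. Experiments were run in triplicate, two to three times.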

[19] = system: Human immunodeficiency virus 1; test: Ratio of EC50 for HIV-1 harboring reverse transcriptase K103N mutant infected in human MT4 cells to EC50 for HIV1 NL4-3 infected in human MT4 cells; type: functional
Procedure, shortened: (§1)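 Fold change calculated as EC50 against the stated resistant mutant HIV-1 strain divided by EC50 against wild-type NL4-3. Both EC50s come from MTT read-out of virus-induced death in MT-4 cells, mean of two to three independent experiments each in triplicate.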

[20] = system: Human immunodeficiency virus 1; test: Ratio of EC50 for HIV-1 harboring reverse transcriptase Y181C mutant infected in human MT4 cells to EC50 for HIV1 NL4-3 infected in human MT4 cells; type: functional; procedure, shortened: as §1
[21] = system: Human immunodeficiency virus 1; test: Ratio of EC50 for HIV-1 harboring reverse transcriptase Y188L mutant infected in human MT4 cells to EC50 for HIV1 NL4-3 infected in human MT4 cells; type: functional; procedure, shortened: as §1
[22] = system: Human immunodeficiency virus 1; test: Ratio of EC50 for HIV-1 harboring reverse transcriptase K103N/[…] double mutant infected in human MT4 cells to EC50 for HIV1 NL4-3 infected in human MT4 cells; type: functional; procedure, shortened: as §1
BV-2 [23] = test: Downregulation of CD86 mRNA levels in C57BL/6 mouse BV2 cells at 1000 nM after 24 hrs by RT-PCR assay; type: functional, cell-based

Structure (SMILES)	EC50 [1]	EC50 [2]	EC50 [3]	EC50 [4]	EC50 [5]	IC50 [6]	IC50 [7]	IC50 [8]	IC50 [9]	IC50 [10]	CC50 [11]	Activity (BV-2 [12])	Activity (BV-2 [13])	Activity (BV-2 [14])	Activity (BV-2 [15])	Activity (BV-2 [16])	Activity [17]	other results
Cc1cc(C)cc(S(=O)(=O)c2c(C(=O)N[C@H](C)C(=O)NCc3ccncc3)[nH]c3ccc(Cl)cc23)c1	0.0007 µM	0.114 µM	0.181 µM	> 23.1 µM	7.12 µM	13 µM	> 50 µM	61 µM	> 200 µM	61 µM								
Cc1cc(C)cc(S(=O)(=O)c2c(C(=O)N[C@H](C)c3ccccc3F)[nH]c3ccc(Cl)cc23)c1	0.0007 µM	0.0007 µM	0.0007 µM	0.165 µM	2.49 µM	0.087 µM	0.228 µM	0.456 µM	0.222 µM	0.456 µM								
Cc1cc(C)cc(S(=O)(=O)c2c(C(=O)N[C@@H](C)C(=O)NCc3ccncc3)[nH]c3ccc(Cl)cc23)c1	0.0007 µM	0.0007 µM	0.0007 µM	0.666 µM	0.857 µM	0.506 µM	0.417 µM	0.87 µM	> 40 µM	0.87 µM								
Cc1cc(C)cc(S(=O)(=O)c2c(C(=O)N[C@@H](C)c3ccccc3F)[nH]c3ccc(Cl)cc23)c1	0.0007 µM	0.103 µM	0.68 µM	> 51.6 µM	> 51.6 µM	0.175 µM		17.2 µM	> 10 µM	17.2 µM								
O=C1Nc2ccc(Cl)cc2[C@@](C#CC2CC2)(C(F)(F)F)O1 [EFAVIRENZ]	0.0159 µM	0.13 µM	0.16 µM	0.76 µM	> 0.317 µM						> 15.8 µM	Active	Active	inactive	inactive	Non-Toxic	inactive	
Cc1cc(C)cc(S(=O)(=O)c2c(C(=O)NC(C)C(=O)NCc3ccncc3)[nH]c3ccc(Cl)cc23)c1 (racemic)	0.0002 µM	0.0019 µM	0.021 µM	0.819 µM	0.838 µM						19.5 µM	Active	Active	inactive	inactive	Non-Toxic	Active	selectivity ratio [18]: 102000; Ratio EC50 [19]: 52; Ratio EC50 [20]: 105; Ratio EC50 [21]: 4095; Ratio EC50 [22]: 4190; Activity (BV-2 [23]): Active
